Laboratory results: ChEMBL document CHEMBL3352165 (Eur J Med Chem, 2014)
The source made the active and inactive calls. The calls are words filed in the database; no cut-off is given here.

Assays:
[1] = Cytotoxicity against human SKBR3 cells assessed as inhibition of cell growth after 72 hrs by sulforhodamine B assay; format: functional, cell-based; conditions: SK-BR-3, 72 h
Summary of the method: (§1)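 Cells grown in RPMI-1640 with 5% FBS and plated at 5.0×10^4/ml. Next day exposed to 0.5–5000 ng/ml for 3 days. Survival read by sulforhodamine B staining. IC50 taken from growth curves; mean of at least three determinations.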

[2] = test system: BT-474; test: Cytotoxicity against human BT474 cells assessed as inhibition of cell growth after 72 hrs by sulforhodamine B assay; format: functional, cell-based; conditions: BT-474, 72 h; summary of the method: as §1
[3] = test system: A-431; test: Cytotoxicity against human A431 cells assessed as inhibition of cell growth after 72 hrs by sulforhodamine B assay; format: functional, cell-based; conditions: A-431, 72 h; summary of the method: as §1
[4] = test system: MCF7; test: Cytotoxicity against human MCF7 cells assessed as inhibition of cell growth after 72 hrs by sulforhodamine B assay; format: functional, cell-based; conditions: MCF7, 72 h; summary of the method: as §1
[5] = test system: BT-474; test: Induction of cell cycle arrest in human BT474 cells assessed as accumulation at G1 phase at 0.001 uM incubated for 12 hrs by propidium iodide staining based flow cytometry (reference value: 67%); format: functional
[6] = test system: BT-474; test: Induction of cell cycle arrest in human BT474 cells assessed as accumulation at G2/M phase at 0.001 uM incubated for 12 hrs by propidium iodide staining based flow cytometry (reference value: 14%); format: functional
[7] = test system: BT-474; test: Induction of cell cycle arrest in human BT474 cells assessed as accumulation at S phase at 0.001 uM incubated for 12 hrs by propidium iodide staining based flow cytometry (reference value: 19%); format: functional
[8] = test system: BT-474; test: Induction of apoptosis in human BT474 cells at 0.001 uM incubated for 12 hrs by propidium iodide staining based flow cytometry (reference value: 1%); format: functional
[9] = test system: BT-474; test: Induction of cell cycle arrest in human BT474 cells assessed as accumulation at G1 phase at 0.01 uM incubated for 12 hrs by propidium iodide staining based flow cytometry (reference value: 67%); format: functional
[10] = test system: BT-474; test: Induction of cell cycle arrest in human BT474 cells assessed as accumulation at G2/M phase at 0.01 uM incubated for 12 hrs by propidium iodide staining based flow cytometry (reference value: 14%); format: functional
[11] = test system: BT-474; test: Induction of cell cycle arrest in human BT474 cells assessed as accumulation at S phase at 0.01 uM incubated for 12 hrs by propidium iodide staining based flow cytometry (reference value: 19%); format: functional
[12] = test system: BT-474; test: Induction of apoptosis in human BT474 cells at 0.01 uM incubated for 12 hrs by propidium iodide staining based flow cytometry (reference value: 1%); format: functional
[13] = test system: BT-474; test: Induction of cell cycle arrest in human BT474 cells assessed as accumulation at G1 phase at 0.1 uM incubated for 12 hrs by propidium iodide staining based flow cytometry (reference value: 67%); format: functional
[14] = test system: BT-474; test: Induction of cell cycle arrest in human BT474 cells assessed as accumulation at G2/M phase at 0.1 uM incubated for 12 hrs by propidium iodide staining based flow cytometry (reference value: 14%); format: functional
[15] = test system: BT-474; test: Induction of cell cycle arrest in human BT474 cells assessed as accumulation at S phase at 0.1 uM incubated for 12 hrs by propidium iodide staining based flow cytometry (reference value: 19%); format: functional
[16] = test system: BT-474; test: Induction of apoptosis in human BT474 cells at 0.1 uM incubated for 12 hrs by propidium iodide staining based flow cytometry (reference value: 1%); format: functional
[17] = test system: BT-474; test: Induction of cell cycle arrest in human BT474 cells assessed as accumulation at G1 phase at 1 uM incubated for 12 hrs by propidium iodide staining based flow cytometry (reference value: 67%); format: functional
[18] = test system: BT-474; test: Induction of cell cycle arrest in human BT474 cells assessed as accumulation at G2/M phase at 1 uM incubated for 12 hrs by propidium iodide staining based flow cytometry (reference value: 14%); format: functional
[19] = test system: BT-474; test: Induction of cell cycle arrest in human BT474 cells assessed as accumulation at S phase at 1 uM incubated for 12 hrs by propidium iodide staining based flow cytometry (reference value: 19%); format: functional
[20] = test system: BT-474; test: Induction of apoptosis in human BT474 cells at 1 uM incubated for 12 hrs by propidium iodide staining based flow cytometry (reference value: 1%); format: functional
[21] = test system: BT-474; test: Induction of cell cycle arrest in human BT474 cells assessed as accumulation at G1 phase at 10 uM incubated for 12 hrs by propidium iodide staining based flow cytometry (reference value: 67%); format: functional
[22] = test system: BT-474; test: Induction of cell cycle arrest in human BT474 cells assessed as accumulation at G2/M phase at 10 uM incubated for 12 hrs by propidium iodide staining based flow cytometry (reference value: 14%); format: functional
[23] = test system: BT-474; test: Induction of cell cycle arrest in human BT474 cells assessed as accumulation at S phase at 10 uM incubated for 12 hrs by propidium iodide staining based flow cytometry (reference value: 19%); format: functional
[24] = test system: BT-474; test: Induction of apoptosis in human BT474 cells at 10 uM incubated for 12 hrs by propidium iodide staining based flow cytometry (reference value: 1%); format: functional
[25] = Antitumor activity against human Calu3 cells xenografted in BALB/cA mouse assessed as tumor growth inhibition at 200 mg/kg, po; format: functional; conditions: Calu-3, read-out: TGI
Summary of the method: (§2)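 Female BALB/cA nude mice, 6–7 weeks old, implanted s.c. on midright side with 2×10^6 Calu-3 cells in 0.2 ml PBS. Grouped at 60–150 mm³ tumour volume (6 per treated group, 12 vehicle). Oral dosing in 0.5% CMC with 0.1% Tween-80. Caliper volume = L×W²×0.5; inhibition = (1 − T/C)×100% on relative tumour volume; weight tracked for 21 d.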

[26] = Antitumor activity against human Calu3 cells xenografted in BALB/cA mouse assessed as tumor growth inhibition at 100 mg/kg, po; format: functional; conditions: Calu-3, read-out: TGI; summary of the method: as §2
[27] = test system: Mus musculus; test: Toxicity in human Calu3 cells xenografted BALB/cA mouse assessed as body weight loss at 100 mg/kg, po measured every other day for 21 days; format: organism-based, Calu-3; parameters: dose 100 mg/kg, route oral; conditions: in vivo, 504 h
Summary of the method: (§3)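 Female BALB/cA nude mice, 6–7 weeks old, implanted s.c. on the mid-right flank with 2×10^6 Calu-3 cells in 0.2 ml PBS. At 60–150 mm³ tumour volume, mice randomised into six per treatment group (twelve vehicle controls). Oral dosing in 0.5% CMC aqueous solution with 0.1% Tween-80. Body weight recorded every other day for 21 d.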

[28] = test system: Mus musculus; test: Toxicity in human Calu3 cells xenografted BALB/cA mouse assessed as body weight loss at 200 mg/kg, po measured every other day for 21 days; format: organism-based, Calu-3; parameters: dose 200 mg/kg, route oral; conditions: in vivo, 504 h; summary of the method: as §3
[29] = molecular target: T1, Receptor tyrosine-protein kinase erbB-2 (Homo sapiens, UniProt P04626); conditions: BT-474, 0.001 to 10 uM
[30] = molecular target: T1, Receptor tyrosine-protein kinase erbB-2; conditions: BT-474, 0.001 to 10 uM; remark: listed apart in the source
[31] = molecular target: T1, Receptor tyrosine-protein kinase erbB-2; conditions: BT-474, 0.001 to 10 uM; remark: listed apart in the source
[32] = cells; conditions: Homo sapiens, Calu-3, 72 h
[33] = test system: MDA-MB-453; test: cells; conditions: Homo sapiens, MDA-MB-453, 72 h
[34] = cells; conditions: Homo sapiens, SK-OV-3, 72 h
[35] = test system: MDA-MB-231; test: cells; conditions: Homo sapiens, MDA-MB-231, 72 h
[36] = test system: NCI-H460; test: cells; conditions: Homo sapiens, NCI-H460, 72 h
[37] = test system: MRC5; test: cells; conditions: Homo sapiens, MRC5, 72 h
[38] = molecular target: Vascular endothelial growth factor receptor 2 (Homo sapiens, UniProt P35968); test: Inhibition of KDR phosphorylation (unknown origin) expressed in human HUVEC at 0.001 to 1 uM incubated for 2 hrs by Western blot method
[39] = molecular target: Mast/stem cell growth factor receptor Kit (Homo sapiens, UniProt P10721); test: Inhibition of c-KIT phosphorylation (unknown origin) expressed in human NCI-H526 cells at 0.001 to 1 uM incubated for 2 hrs by Western blot method
[40] = molecular target: Platelet-derived growth factor receptor beta (Homo sapiens, UniProt P09619); test: Inhibition of PDGFRbeta phosphorylation (unknown origin) expressed in human U87MG cells at 0.001 to 1 uM incubated for 2 hrs by Western blot method; conditions: U-87MG ATCC
Sequence of Platelet-derived growth factor receptor beta (P09619 whole entry): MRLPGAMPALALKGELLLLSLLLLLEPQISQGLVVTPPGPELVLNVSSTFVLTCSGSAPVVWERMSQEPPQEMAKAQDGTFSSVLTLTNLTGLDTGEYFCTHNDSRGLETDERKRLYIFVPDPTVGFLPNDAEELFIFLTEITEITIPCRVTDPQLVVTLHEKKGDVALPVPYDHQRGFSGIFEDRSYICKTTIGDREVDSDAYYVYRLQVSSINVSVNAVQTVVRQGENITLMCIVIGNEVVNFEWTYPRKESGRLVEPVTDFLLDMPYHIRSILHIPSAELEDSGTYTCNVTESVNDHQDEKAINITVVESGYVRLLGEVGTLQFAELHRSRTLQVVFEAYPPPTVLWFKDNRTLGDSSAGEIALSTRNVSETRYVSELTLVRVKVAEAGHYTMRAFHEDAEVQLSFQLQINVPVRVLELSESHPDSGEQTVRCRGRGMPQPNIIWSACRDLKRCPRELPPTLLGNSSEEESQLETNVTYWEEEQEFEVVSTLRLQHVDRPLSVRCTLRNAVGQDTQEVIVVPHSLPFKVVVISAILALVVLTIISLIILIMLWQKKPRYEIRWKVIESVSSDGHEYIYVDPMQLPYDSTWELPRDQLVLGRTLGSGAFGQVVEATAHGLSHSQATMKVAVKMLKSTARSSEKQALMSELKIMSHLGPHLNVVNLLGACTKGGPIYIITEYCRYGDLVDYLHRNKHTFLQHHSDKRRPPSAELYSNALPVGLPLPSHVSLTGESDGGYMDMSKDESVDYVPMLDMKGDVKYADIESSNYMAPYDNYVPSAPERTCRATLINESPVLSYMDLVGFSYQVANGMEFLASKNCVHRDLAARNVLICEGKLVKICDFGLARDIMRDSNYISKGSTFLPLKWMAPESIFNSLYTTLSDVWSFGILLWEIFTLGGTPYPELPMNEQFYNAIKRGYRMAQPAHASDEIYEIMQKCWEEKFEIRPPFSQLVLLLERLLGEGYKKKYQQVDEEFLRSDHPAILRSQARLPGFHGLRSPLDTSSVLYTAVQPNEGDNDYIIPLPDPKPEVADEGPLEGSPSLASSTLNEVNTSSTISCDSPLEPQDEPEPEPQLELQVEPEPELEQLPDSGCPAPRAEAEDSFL

T1 sequence (P04626 whole entry): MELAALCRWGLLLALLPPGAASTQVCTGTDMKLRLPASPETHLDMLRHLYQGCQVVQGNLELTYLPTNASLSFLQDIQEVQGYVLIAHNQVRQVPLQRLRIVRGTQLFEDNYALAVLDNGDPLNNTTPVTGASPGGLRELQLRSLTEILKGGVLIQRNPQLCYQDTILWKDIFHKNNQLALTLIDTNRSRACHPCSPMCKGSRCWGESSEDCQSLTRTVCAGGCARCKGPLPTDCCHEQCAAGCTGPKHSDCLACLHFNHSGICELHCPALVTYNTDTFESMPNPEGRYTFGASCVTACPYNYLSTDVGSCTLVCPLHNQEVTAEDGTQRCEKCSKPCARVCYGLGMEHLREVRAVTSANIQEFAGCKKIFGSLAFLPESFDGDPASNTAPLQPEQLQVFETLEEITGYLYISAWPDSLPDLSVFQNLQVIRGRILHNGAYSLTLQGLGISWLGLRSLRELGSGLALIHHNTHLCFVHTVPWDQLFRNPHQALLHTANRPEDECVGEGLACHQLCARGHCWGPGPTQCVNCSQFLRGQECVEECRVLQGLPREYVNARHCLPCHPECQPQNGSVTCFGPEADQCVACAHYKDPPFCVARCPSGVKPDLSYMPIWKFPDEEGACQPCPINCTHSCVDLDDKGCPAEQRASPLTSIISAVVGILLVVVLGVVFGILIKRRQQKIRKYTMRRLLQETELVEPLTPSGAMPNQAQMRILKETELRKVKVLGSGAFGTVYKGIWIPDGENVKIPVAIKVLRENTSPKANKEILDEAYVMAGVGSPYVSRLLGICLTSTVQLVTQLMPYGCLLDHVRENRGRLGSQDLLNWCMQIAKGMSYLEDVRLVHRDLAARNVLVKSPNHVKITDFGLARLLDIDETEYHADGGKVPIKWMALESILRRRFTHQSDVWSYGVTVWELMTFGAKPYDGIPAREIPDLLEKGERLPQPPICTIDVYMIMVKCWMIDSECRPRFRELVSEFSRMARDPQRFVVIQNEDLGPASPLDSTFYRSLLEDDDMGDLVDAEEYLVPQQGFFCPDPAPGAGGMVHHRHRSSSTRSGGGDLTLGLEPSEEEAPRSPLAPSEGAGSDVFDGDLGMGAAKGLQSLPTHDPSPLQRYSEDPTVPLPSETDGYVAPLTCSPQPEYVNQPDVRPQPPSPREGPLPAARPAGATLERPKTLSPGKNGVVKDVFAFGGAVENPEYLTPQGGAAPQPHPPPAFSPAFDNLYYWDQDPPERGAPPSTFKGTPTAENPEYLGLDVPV
Sequence of Mast/stem cell growth factor receptor Kit (P10721 whole entry): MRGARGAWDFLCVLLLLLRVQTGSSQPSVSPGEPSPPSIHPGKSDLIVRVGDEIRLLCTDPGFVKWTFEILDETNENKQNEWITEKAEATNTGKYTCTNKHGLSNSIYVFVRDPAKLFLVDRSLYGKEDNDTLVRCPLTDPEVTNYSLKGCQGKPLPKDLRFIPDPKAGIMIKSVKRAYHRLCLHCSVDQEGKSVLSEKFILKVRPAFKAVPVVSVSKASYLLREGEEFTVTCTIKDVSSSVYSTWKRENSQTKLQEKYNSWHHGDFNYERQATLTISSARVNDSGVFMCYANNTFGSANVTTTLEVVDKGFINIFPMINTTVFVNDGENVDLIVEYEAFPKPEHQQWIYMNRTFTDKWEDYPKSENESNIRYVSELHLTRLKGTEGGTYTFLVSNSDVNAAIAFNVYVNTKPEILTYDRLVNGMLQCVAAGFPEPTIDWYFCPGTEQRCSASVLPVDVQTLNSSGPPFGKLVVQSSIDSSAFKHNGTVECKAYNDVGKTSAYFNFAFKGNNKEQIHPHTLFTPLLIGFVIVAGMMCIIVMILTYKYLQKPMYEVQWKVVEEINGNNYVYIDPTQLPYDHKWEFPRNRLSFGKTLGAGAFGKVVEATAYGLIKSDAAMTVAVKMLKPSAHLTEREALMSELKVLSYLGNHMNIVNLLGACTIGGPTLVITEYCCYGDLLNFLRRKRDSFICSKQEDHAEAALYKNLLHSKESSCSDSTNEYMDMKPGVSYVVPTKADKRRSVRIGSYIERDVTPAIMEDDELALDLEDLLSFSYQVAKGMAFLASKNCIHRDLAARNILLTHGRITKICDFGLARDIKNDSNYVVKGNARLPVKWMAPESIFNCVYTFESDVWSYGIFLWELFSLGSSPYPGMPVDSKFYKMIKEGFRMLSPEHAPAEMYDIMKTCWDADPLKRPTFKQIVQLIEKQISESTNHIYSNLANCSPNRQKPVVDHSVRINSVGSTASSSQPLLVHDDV
Sequence of Vascular endothelial growth factor receptor 2 (P35968 whole entry): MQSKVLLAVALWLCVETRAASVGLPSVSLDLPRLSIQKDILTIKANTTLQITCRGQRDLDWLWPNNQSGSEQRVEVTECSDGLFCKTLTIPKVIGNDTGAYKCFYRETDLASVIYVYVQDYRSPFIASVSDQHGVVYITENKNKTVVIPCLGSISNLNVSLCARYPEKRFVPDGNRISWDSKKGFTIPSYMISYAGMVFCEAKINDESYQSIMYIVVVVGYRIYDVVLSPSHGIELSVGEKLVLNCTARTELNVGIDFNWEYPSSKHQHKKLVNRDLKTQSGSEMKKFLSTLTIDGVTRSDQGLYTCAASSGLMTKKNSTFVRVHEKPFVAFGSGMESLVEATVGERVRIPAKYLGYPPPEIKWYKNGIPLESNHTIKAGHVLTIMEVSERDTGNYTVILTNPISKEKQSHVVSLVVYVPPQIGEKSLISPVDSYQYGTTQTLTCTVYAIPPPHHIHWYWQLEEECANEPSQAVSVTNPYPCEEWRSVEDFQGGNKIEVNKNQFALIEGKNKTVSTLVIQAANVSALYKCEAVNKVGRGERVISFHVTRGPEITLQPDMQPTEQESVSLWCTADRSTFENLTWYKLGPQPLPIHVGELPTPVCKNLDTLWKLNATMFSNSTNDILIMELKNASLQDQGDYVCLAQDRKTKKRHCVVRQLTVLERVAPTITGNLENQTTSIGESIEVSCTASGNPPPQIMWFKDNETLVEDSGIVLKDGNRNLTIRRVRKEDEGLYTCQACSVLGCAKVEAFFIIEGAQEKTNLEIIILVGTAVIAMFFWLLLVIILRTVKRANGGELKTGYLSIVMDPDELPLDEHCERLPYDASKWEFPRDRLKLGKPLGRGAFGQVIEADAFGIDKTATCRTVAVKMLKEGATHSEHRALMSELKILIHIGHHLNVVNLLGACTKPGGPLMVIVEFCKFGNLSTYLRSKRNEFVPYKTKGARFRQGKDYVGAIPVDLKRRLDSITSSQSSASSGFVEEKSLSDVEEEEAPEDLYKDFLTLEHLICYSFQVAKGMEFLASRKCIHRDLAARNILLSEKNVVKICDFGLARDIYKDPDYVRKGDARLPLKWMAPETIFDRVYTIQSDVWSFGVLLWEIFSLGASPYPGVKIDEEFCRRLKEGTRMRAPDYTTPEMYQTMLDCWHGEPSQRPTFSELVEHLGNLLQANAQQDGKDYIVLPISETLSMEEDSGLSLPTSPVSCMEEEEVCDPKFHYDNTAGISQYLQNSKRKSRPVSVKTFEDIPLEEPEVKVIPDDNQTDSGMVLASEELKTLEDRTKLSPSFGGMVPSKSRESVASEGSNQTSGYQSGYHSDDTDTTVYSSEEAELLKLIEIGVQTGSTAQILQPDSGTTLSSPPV

CS(=O)(=O)CCNCc1ccc(-c2ccc3ncnc(Nc4ccc(OCc5cccc(F)c5)c(Cl)c4)c3c2)o1 [LAPATINIB]
IC50 [1]: 30.1 nM
IC50 [2]: 63.9 nM
IC50 [3]: 643 nM
IC50 [4]: 8470 nM
Activity [5]: 71%
Activity [6]: 14%
Activity [7]: 15%
Activity [8]: 1%
Activity [9]: 82%
Activity [10]: 11%
Activity [11]: 7%
Activity [12]: 1%
Activity [13]: 84%
Activity [14]: 10%
Activity [15]: 6%
Activity [16]: 4%
Activity [17]: 84%
Activity [18]: 10%
Activity [19]: 6%
Activity [20]: 6%
Activity [21]: 81%
Activity [22]: 11%
Activity [23]: 8%
Activity [24]: 13%
inhibition in vivo at 200 mg/kg [25]: 70%
inhibition in vivo at 100 mg/kg [26]: 56%
Activity [27]: Non-toxic
Activity [28]: Non-toxic
inhibition [29]: Active
inhibition [30]: Active
inhibition [31]: Active
IC50 [32]: 230 nM
IC50 [33]: 190 nM
IC50 [34]: 590 nM
IC50 [35]: > 100000 nM
IC50 [36]: > 100000 nM
IC50 [37]: > 100000 nM
inhibition [38]: inactive
inhibition [39]: inactive
inhibition [40]: inactive
